37 sequences from the array DNA melting data of Ke et al. (doi:10.1101/2024.01.08.574731) can be followed below.

Data set [1] is described as follows: folding enthalpy; higher = less favourable; fluorescence melt of hairpins on a sequencing array, two-state fit. As to conditions: sodium 0.088 M. A digest of the protocol:
(§1)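 To match UV melts, fitted temperatures were raised by 9.35 °C. These fits were bootstrapped two-state models that gave melting temperature and folding enthalpy, combined by inverse variance over four replicates. The input was normalised Cy3 fluorescence of library hairpins with annealed Cy3 and quencher oligos on a sequenced MiSeq flow cell, imaged in 50 mM Na-HEPES pH 8.0, 25 mM NaCl in 2.5 °C steps up to 60 °C.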

A short description of data set [2]: melting temperature; fluorescence melt of hairpins on a sequencing array, two-state fit, raised by 9.35 °C to match UV melts. As to conditions: sodium 0.088 M. In outline: as §1

Regarding GTGGGATCGAAAGATCAC (((..(((....)))))), in data set [1], the folding enthalpy was -44.4 kcal/mol. In addition, the Tm in data set [2] came out at 54.4 °C.

Turning to GTGGGCACGAAAGTGCAC (((..(((....)))))), the folding enthalpy in data set [1] is -14.6 kcal/mol. Further, the Tm in data set [2] was found to be 65.4 °C.

On to GTGGGCCGAAAGGCTCAC (((.(((....))).))), for which the folding enthalpy in data set [1] was -29.6 kcal/mol. Also, in data set [2], the Tm was found to be 69.2 °C.

Take GTGGGCGAAAGCCACAC ((((((....))).))): the folding enthalpy in data set [1] is -14.4 kcal/mol. Besides, the Tm in data set [2] stood at 59.9 °C.

For the sequence GTGGGCGAAAGCCATCAC ((((((....)))..))), the folding enthalpy in data set [1] was -11.4 kcal/mol. Also, the Tm in data set [2] turned out to be 39.7 °C.

As for GTGGGCGAAAGCCGGCAC ((((((....)))..))), the folding enthalpy in data set [1] was -12.1 kcal/mol. Also, the Tm in data set [2] turned out to be 45.8 °C.

For GTGGGCTCGAAAGAGCAC (((..(((....)))))), the folding enthalpy in data set [1] was -26 kcal/mol. Besides, the Tm in data set [2] came to 65.5 °C.

GTGGGGCCGAAAGGCCAC (((..(((....)))))): in data set [1], the folding enthalpy is -16.2 kcal/mol. In addition, in data set [2], the Tm is 64.9 °C.

In the case of GTGGGGGGAAACCCCCGC (.(((((....))))).), in data set [1], the folding enthalpy is -19.4 kcal/mol. Also, the Tm in data set [2] is 60 °C.

On to GTGGGGGGAAACCCTCGC (.(.(((....))).).), for which, in data set [1], the folding enthalpy was -17.2 kcal/mol. For the same sequence, the Tm in data set [2] stood at 40.8 °C.

On to GTGGGGGGAAACCTCCAC ((((.((....)).)))), for which the folding enthalpy in data set [1] is -44.1 kcal/mol. In data set [2], the Tm turned out to be 54.5 °C.

With GTGGGTCCGAAAGGACAC (((..(((....)))))), the folding enthalpy in data set [1] was -19 kcal/mol. Also, the Tm in data set [2] was found to be 63 °C.

As to GTGGGTCGAAAGACCAC (((.(((....)))))), the folding enthalpy in data set [1] was -14.3 kcal/mol. Further, the Tm in data set [2] came to 57 °C.

As for GTGGGTGGAAACACCCGC (.(((((....))))).), in data set [1], the folding enthalpy was -22.7 kcal/mol. Further, the Tm in data set [2] amounted to 63.3 °C.

For the sequence GTGGGTGGAAACACTCAC (((.(((....))).))), the folding enthalpy in data set [1] was -37.2 kcal/mol. The Tm in data set [2] worked out at 52.1 °C.

Regarding GTGGGTGGAAACGCCTAC ((.((.(....).)).)), the folding enthalpy in data set [1] is -25.3 kcal/mol. In addition, the Tm in data set [2] turned out to be 41.9 °C.

As for GTGGGTGGAAACGTCCAC ((((..(....)..)))), the folding enthalpy in data set [1] is -18.8 kcal/mol. Moreover, in data set [2], the Tm turned out to be 46 °C.

In the case of GTGGTACGAAAGTAACAC (((.(((....))).))), in data set [1], the folding enthalpy is -40.3 kcal/mol. Besides, the Tm in data set [2] was found to be 58.2 °C.

Regarding GTGGTACGAAAGTATCAC (((.(((....))).))), the folding enthalpy in data set [1] was -47.3 kcal/mol. In data set [2], the Tm is 54.2 °C.

Regarding GTGGTAGGAAACTACTGC (..((((....))))..), in data set [1], the folding enthalpy is -18.2 kcal/mol. Moreover, the Tm in data set [2] was 36.1 °C.

GTGGTAGGAAACTGCTAC ((.(.((....)).).)): the folding enthalpy in data set [1] is -17.7 kcal/mol. Moreover, the Tm in data set [2] worked out at 32.1 °C.

On to GTGGTCACGAAAGTGCAC (((..(((....)))))), for which the folding enthalpy in data set [1] was -16.1 kcal/mol. The Tm in data set [2] was 39.9 °C.

In the case of GTGGTCCGAAAGGAACAC (((.(((....))).))), the folding enthalpy in data set [1] is -33.6 kcal/mol. For the same sequence, the Tm in data set [2] was found to be 65.4 °C.

In the case of GTGGTCGAAAGACAACAC ((((((....)))..))), the folding enthalpy in data set [1] is -18.7 kcal/mol. The Tm in data set [2] is 46.8 °C.

As to GTGGTCGAAAGACGCCAC ((((((....)))..))), the folding enthalpy in data set [1] was -15.9 kcal/mol. Moreover, in data set [2], the Tm was found to be 39.6 °C.

For the sequence GTGGTCGAAAGACTACAC ((((((....)))..))), in data set [1], the folding enthalpy is -15.7 kcal/mol. For the same sequence, in data set [2], the Tm was found to be 48.2 °C.

As to GTGGTCGAAAGACTTCAC ((((((....)))..))), in data set [1], the folding enthalpy is -15.2 kcal/mol. The Tm in data set [2] worked out at 31.9 °C.

For GTGGTCGGAAACGACCGC (.(((((....))))).), in data set [1], the folding enthalpy is -17.8 kcal/mol. Also, the Tm in data set [2] worked out at 63 °C.

Consider GTGGTCGGAAACGGCTAC ((.(.((....)).).)), for which the folding enthalpy in data set [1] was -25.8 kcal/mol. In data set [2], the Tm came to 44.5 °C.

Regarding GTGGTGGGAAACCGTCAC (((..((....))..))), in data set [1], the folding enthalpy is -19.8 kcal/mol. Moreover, the Tm in data set [2] worked out at 38.4 °C.

GTGGTGGGAAACTACCGC (.(((.(....).))).): in data set [1], the folding enthalpy was -28.4 kcal/mol. Also, the Tm in data set [2] was found to be 42.7 °C.

Take GTGGTGTCGAAAGACCAC (((..(((....)))))): the folding enthalpy in data set [1] is -16.8 kcal/mol. Besides, the Tm in data set [2] stood at 47.6 °C.

Turning to GTGGTTCGAAAGAAACAC (((.(((....))).))), the folding enthalpy in data set [1] is -48.8 kcal/mol. Further, the Tm in data set [2] worked out at 55.8 °C.

Regarding GTGGTTGGAAACAACCGC (.(((((....))))).), the folding enthalpy in data set [1] was -31 kcal/mol. Also, the Tm in data set [2] came to 55.7 °C.

For GTGGTTGGAAACAACTGC (..((((....))))..), the folding enthalpy in data set [1] is -17.6 kcal/mol. In addition, the Tm in data set [2] was found to be 43.4 °C.

Turning to GTGTAACCGAAAGGTCAC (((..(((....)))))), in data set [1], the folding enthalpy was -22.6 kcal/mol. The Tm in data set [2] was determined as 43.6 °C.

On to GTGTAAGGAAACTTACGC (.(((((....))))).), for which, in data set [1], the folding enthalpy was -25.7 kcal/mol. For the same sequence, in data set [2], the Tm is 45.3 °C.
